Assay results taken from ChEMBL document CHEMBL1159118, “The effect of backbone cyclization on PK/PD properties of bioactive peptide-peptoid hybrids: the melanocortin agonist paradigm” (Bioorg Med Chem, 2010).
Numbered stars: 1 amine (or outer) side, 2 acyl side, 3 side chain; on linkers, the order of the positions; unused ones are H or OH. Bridge positions count the residues as written; N and C are the ends. Square brackets hold non-standard residues; d marks the D form. Peptide text beside a SMILES is read from it. N(2-Aminoethyl)Gly = O=C(CN(CCN[*:3])[*:1])[*:2]; Adipoyl = O=C(CCCCC(=O)[*:2])[*:1]; Glutaryl = O=C(CCCC(=O)[*:2])[*:1]; Suc = O=C(CCC(=O)[*:2])[*:1]; Nphe = O=C(O)CNCc1ccccc1

Assays:
[1] = Metabolic stability in Wistar rat brush border membrane vesicles assessed as drug degradation up to 90 mins by HPLC; format: ADME, cell membranes; settings: read-out: Activity
In short: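 Brush border membrane vesicles from duodenum, jejunum and upper ileum of male Wistar rats (200–250 g), Ca2+ precipitation, 13–18-fold marker-enzyme enrichment. Compound incubated with BBMVs at 37 °C for 90 min; duplicate samples at 0, 15, 30, 45, 60, 90 min, quenched 1:1 with ice-cold methanol, centrifuged, analysed by HPLC.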

Melanocortin receptor 3 = Melanocortin receptor 3 (Mus musculus, UniProt P33033); test: Agonist activity at mouse MC3R expressed in HEK293 cells by beta-galactosidase reporter gene assay; format: functional, cell-based
Melanocortin receptor 3, sequence (P33033 whole entry): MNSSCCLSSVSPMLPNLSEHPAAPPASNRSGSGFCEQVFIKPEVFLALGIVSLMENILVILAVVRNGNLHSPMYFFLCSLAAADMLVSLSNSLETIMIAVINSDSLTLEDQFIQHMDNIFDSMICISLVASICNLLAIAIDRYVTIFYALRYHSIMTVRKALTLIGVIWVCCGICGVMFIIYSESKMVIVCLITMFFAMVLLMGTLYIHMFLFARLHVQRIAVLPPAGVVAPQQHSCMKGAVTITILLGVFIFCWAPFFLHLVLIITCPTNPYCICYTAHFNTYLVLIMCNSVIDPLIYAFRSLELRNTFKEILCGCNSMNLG

Caco-2 = test: Ratio of Papp for mannitol to Papp for drug in permeability across apical to basolateral side of human Caco-2 cells; format: ADME, cell-based
Melanocortin receptor 4 = Melanocortin receptor 4 (Mus musculus, UniProt P56450); test: Agonist activity at mouse MC4R expressed in HEK293 cells by beta-galactosidase reporter gene assay; format: functional, cell-based
Melanocortin receptor 4, sequence (P56450 whole entry): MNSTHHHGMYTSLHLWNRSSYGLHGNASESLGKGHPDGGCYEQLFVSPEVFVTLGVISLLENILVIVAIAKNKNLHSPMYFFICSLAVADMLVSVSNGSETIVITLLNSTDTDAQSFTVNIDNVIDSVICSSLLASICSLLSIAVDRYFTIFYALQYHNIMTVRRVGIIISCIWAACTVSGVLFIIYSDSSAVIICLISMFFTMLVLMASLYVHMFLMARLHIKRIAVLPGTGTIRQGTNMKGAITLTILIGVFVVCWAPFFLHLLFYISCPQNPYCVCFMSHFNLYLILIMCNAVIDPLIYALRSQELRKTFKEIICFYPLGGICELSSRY

[2] = (§1) Metabolic stability in rat serum assessed as drug degradation after 4 hrs; format: ADME, cell-free; settings: read-out: Activity
Melanocortin receptor 5 = Melanocortin receptor 5 (Mus musculus, UniProt P41149); test: Agonist activity at mouse MC5R expressed in HEK293 cells by beta-galactosidase reporter gene assay; format: functional, cell-based
Melanocortin receptor 5, sequence (P41149 whole entry): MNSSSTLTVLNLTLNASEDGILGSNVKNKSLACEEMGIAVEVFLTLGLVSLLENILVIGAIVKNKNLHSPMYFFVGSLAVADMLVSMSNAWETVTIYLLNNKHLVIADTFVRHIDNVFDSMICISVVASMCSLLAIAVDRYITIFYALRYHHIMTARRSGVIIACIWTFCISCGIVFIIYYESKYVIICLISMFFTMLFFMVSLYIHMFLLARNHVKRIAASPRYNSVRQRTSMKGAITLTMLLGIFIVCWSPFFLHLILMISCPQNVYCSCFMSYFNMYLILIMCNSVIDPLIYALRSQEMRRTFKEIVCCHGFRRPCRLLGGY

[3] = biological target: Melanocyte-stimulating hormone receptor (Mus musculus, UniProt Q01727); test: Agonist activity at mouse MC1R expressed in HEK293 cells by beta-galactosidase reporter gene assay; format: functional, cell-based
Melanocyte-stimulating hormone receptor, sequence (Q01727 whole entry): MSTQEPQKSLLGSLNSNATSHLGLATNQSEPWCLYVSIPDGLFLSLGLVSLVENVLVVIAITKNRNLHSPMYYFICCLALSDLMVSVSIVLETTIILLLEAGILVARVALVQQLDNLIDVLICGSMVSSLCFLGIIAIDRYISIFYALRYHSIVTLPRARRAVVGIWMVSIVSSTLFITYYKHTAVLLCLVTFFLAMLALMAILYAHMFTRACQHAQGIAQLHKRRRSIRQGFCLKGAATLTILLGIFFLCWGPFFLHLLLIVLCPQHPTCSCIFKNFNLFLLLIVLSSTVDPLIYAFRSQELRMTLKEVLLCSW

[4] = Membrane binding affinity to synthetic dimyristoylphosphatidylcholine/polydiacetylene vesicles assessed as colorimetric response by colorimetric assay; design: concentration or dose not given beside the values
In short: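 Peptide added from 0.4 mg/mL stock to vesicles (0.5 mM total lipids, 25 mM Tris-base pH 8), diluted with water; UV–vis absorbance at 640 and 500 nm; %CR = [(PB0 − PBI)/PB0] × 100, PB = Ablue/(Ablue + Ared); duplicates.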

[5] = (§2) Metabolic stability in rat serum assessed as drug degradation after 1 hr; format: ADME, cell-free; settings: read-out: Activity
In short: (§3)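 Incubation in rat serum, sampled at 0, 1, 2 and 5 h; degradation relative to initial concentration.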

Serum [6] = test: Metabolic stability in rat serum assessed as drug remaining after 3 hrs; format: ADME, cell-free
Serum [7] = test: as §2; format: ADME, cell-free; settings: 1 h; in short: as §3
Serum [8] = test: as §1; format: ADME, cell-free; settings: 4 h
[9] = biological target: Melanocortin receptor 4 (Mus musculus) (UniProt P56450); test: Agonist activity at mouse MC4R expressed in HEK293 cells at 100 uM by beta-galactosidase reporter gene assay relative to control; format: functional, cell-based
Melanocortin receptor 4 (Mus musculus), sequence (P56450 whole entry): as the sequence (P56450 whole entry) above
In short: (§4)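 CRE/β-galactosidase reporter in HEK-293 cells stably expressing the mouse receptor; 6 h peptide exposure with 0.1 mM IBMX; ONPG read at OD 405 nm, normalized to protein content and forskolin (10–4 M) response; % stimulation at highest concentration tested, relative to control; ≥3 independent experiments.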

[10] = biological target: Melanocortin receptor 3 (Mus musculus) (UniProt P33033); test: Agonist activity at mouse MC3R expressed in HEK293 cells at 100 uM by beta-galactosidase reporter gene assay relative to control; format: functional, cell-based; in short: as §4
Melanocortin receptor 3 (Mus musculus), sequence (P33033 whole entry): as the sequence (P33033 whole entry) above

SMILES	metabolised at 1.5 h [1] [%]	EC50 (Melanocortin receptor 3) [nM]	EC50 (Melanocortin receptor 4) [nM]	EC50 (Melanocortin receptor 5) [nM]	EC50 [3] [nM]	Activity [4] [%]	also measured
N=C(N)NCCC[C@@H]1NC(=O)[C@@H](Cc2ccccc2)NC(=O)CN(Cc2ccccc2)C(=O)CCCC(=O)NCCN(CC(N)=O)C(=O)[C@H](Cc2c[nH]c3ccccc23)NC1=O	5	> 100	640	310	220	89	Ratio (Caco-2): 3; metabolised at 4 h [2]: > 40%
NC(=O)[C@H](Cc1c[nH]c2ccccc12)NC(=O)[C@H](CCCN=C(N)N)NC(=O)[C@@H](Cc1ccccc1)NC(=O)[C@@H](N)Cc1ccccc1	–	11900	70.6	143	503	–	–
CC(=O)NCC(=O)N(CC(=O)N[C@H](Cc1ccccc1)C(=O)N[C@@H](CCCNC(=N)N)C(=O)N[C@@H](Cc1c[nH]c2ccccc12)C(=O)NCC(N)=O)Cc1ccccc1	20	> 100	9820	3430	11800	31	metabolised at 1 h [5]: 50%
N=C(N)NCCC[C@@H]1NC(=O)[C@@H](Cc2ccccc2)NC(=O)CN(Cc2ccccc2)C(=O)CCC(=O)NCCN(CC(N)=O)C(=O)[C@H](Cc2c[nH]c3ccccc23)NC1=O	5	> 100	1370	1650	380	< 30	Stability (Serum [6]): Stable; Stability (Serum [7]): Stable; Activity (Serum [8]): Stable
N=C(N)NCCC[C@@H]1NC(=O)[C@@H](Cc2ccccc2)NC(=O)CN(Cc2ccccc2)C(=O)CCCCC(=O)NCCN(CC(N)=O)C(=O)[C@H](Cc2c[nH]c3ccccc23)NC1=O	5	7170	49	8.1	120	90	metabolised at 4 h [2]: > 40%
NC(=O)CN1CCNC(=O)CCCCC(=O)N[C@@H](Cc2ccccc2)C(=O)N(Cc2ccccc2)CC(=O)N[C@@H](CCCN=C(N)N)C(=O)N[C@@H](Cc2c[nH]c3ccccc23)C1=O (F[Nphe]RW[N(2-Aminoethyl)Gly]-NH2; linker N-5 via Adipoyl)	5	> 100	3300	485	1170	–	–
N=C(N)NCCC[C@@H]1NC(=O)CN(Cc2ccccc2)C(=O)[C@H](Cc2ccccc2)NC(=O)CCCCC(=O)NCCN(CC(N)=O)C(=O)[C@H](Cc2c[nH]c3ccccc23)NC1=O (F[Nphe]RW[N(2-Aminoethyl)Gly]-NH2; linker N-5 via Adipoyl)	–	–	–	–	–	< 30	–
NC(=O)CN1CCNC(=O)CCCC(=O)N[C@@H](Cc2ccccc2)C(=O)N(Cc2ccccc2)CC(=O)N[C@@H](CCCN=C(N)N)C(=O)N[C@@H](Cc2c[nH]c3ccccc23)C1=O (F[Nphe]RW[N(2-Aminoethyl)Gly]-NH2; linker N-5 via Glutaryl)	5	> 100	–	2320	1000	–	–
N=C(N)NCCC[C@@H]1NC(=O)CN(Cc2ccccc2)C(=O)[C@H](Cc2ccccc2)NC(=O)CCCC(=O)NCCN(CC(N)=O)C(=O)[C@H](Cc2c[nH]c3ccccc23)NC1=O (F[Nphe]RW[N(2-Aminoethyl)Gly]-NH2; linker N-5 via Glutaryl)	–	–	–	–	–	< 30	Activity [9]: 25%
NC(=O)CN1CCNC(=O)CCC(=O)N[C@@H](Cc2ccccc2)C(=O)N(Cc2ccccc2)CC(=O)N[C@@H](CCCN=C(N)N)C(=O)N[C@@H](Cc2c[nH]c3ccccc23)C1=O (F[Nphe]RW[N(2-Aminoethyl)Gly]-NH2; linker N-5 via Suc)	5	> 100	3830	3960	2810	–	–
N=C(N)NCCC[C@@H]1NC(=O)CN(Cc2ccccc2)C(=O)[C@H](Cc2ccccc2)NC(=O)CCC(=O)NCCN(CC(N)=O)C(=O)[C@H](Cc2c[nH]c3ccccc23)NC1=O (F[Nphe]RW[N(2-Aminoethyl)Gly]-NH2; linker N-5 via Suc)	–	–	–	–	–	< 30	–
CC(=O)NCC(=O)N[C@@H](Cc1ccccc1)C(=O)N(CC(=O)N[C@@H](CCCNC(=N)N)C(=O)N[C@@H](Cc1c[nH]c2ccccc12)C(=O)NCC(N)=O)Cc1ccccc1 (HELM PEPTIDE1{[ac].G.F.[O=C(CN(Cc1ccccc1)[*:1])[*:2]].R.W.G.[am]}$$$$V2.0)	20	> 100	8.8	16.2	220	< 30	Stability (Serum [6]): Unstable
CC(=O)NCC(=O)N(CC(=O)N(CC(=O)N[C@@H](CCCNC(=N)N)C(=O)N[C@@H](Cc1c[nH]c2ccccc12)C(=O)NCC(N)=O)Cc1ccccc1)Cc1ccccc1 (HELM PEPTIDE1{[ac].G.[O=C(CN(Cc1ccccc1)[*:1])[*:2]].[O=C(CN(Cc1ccccc1)[*:1])[*:2]].R.W.G.[am]}$$$$V2.0)	20	–	10.5	8.1	240	< 30	Stability (Serum [6]): Unstable; Activity [10]: 40%
NC(=O)CN1CCNC(=O)CCCCC(=O)N(Cc2ccccc2)CC(=O)N(Cc2ccccc2)CC(=O)N[C@@H](CCCN=C(N)N)C(=O)N[C@@H](Cc2c[nH]c3ccccc23)C1=O ([Nphe][Nphe]RW[N(2-Aminoethyl)Gly]-NH2; linker N-5 via Adipoyl)	5	> 100	1700	320	990	–	–
N=C(N)NCCC[C@@H]1NC(=O)CN(Cc2ccccc2)C(=O)CN(Cc2ccccc2)C(=O)CCCCC(=O)NCCN(CC(N)=O)C(=O)[C@H](Cc2c[nH]c3ccccc23)NC1=O ([Nphe][Nphe]RW[N(2-Aminoethyl)Gly]-NH2; linker N-5 via Adipoyl)	–	–	–	–	–	< 30	–
NC(=O)CN1CCNC(=O)CCCC(=O)N(Cc2ccccc2)CC(=O)N(Cc2ccccc2)CC(=O)N[C@@H](CCCN=C(N)N)C(=O)N[C@@H](Cc2c[nH]c3ccccc23)C1=O ([Nphe][Nphe]RW[N(2-Aminoethyl)Gly]-NH2; linker N-5 via Glutaryl)	5	> 100	2250	350	1680	–	Ratio (Caco-2): 3
N=C(N)NCCC[C@@H]1NC(=O)CN(Cc2ccccc2)C(=O)CN(Cc2ccccc2)C(=O)CCCC(=O)NCCN(CC(N)=O)C(=O)[C@H](Cc2c[nH]c3ccccc23)NC1=O ([Nphe][Nphe]RW[N(2-Aminoethyl)Gly]-NH2; linker N-5 via Glutaryl)	–	–	–	–	–	< 30	–
N=C(N)NCCC[C@@H]1NC(=O)CN(Cc2ccccc2)C(=O)CN(Cc2ccccc2)C(=O)CCC(=O)NCCN(CC(N)=O)C(=O)[C@H](Cc2c[nH]c3ccccc23)NC1=O ([Nphe][Nphe]RW[N(2-Aminoethyl)Gly]-NH2; linker N-5 via Suc)	5	> 100	1960	2950	620	< 30	–
